Assay outcomes deposited in PubChem by several laboratories.
Compounds with a hit are over-represented: about 1.7% of the library has one in this group of screens.
Rpn11 block – Rpn11 (PSMD14) deubiquitinase inhibitors, primary screen, biochemical, fluorescence polarization, uHTS; 26S proteasome non-ATPase regulatory subunit 14 (Homo sapiens), O00487; human 26S proteasome, Ub4-pepOG fluorescence polarization; 20S core pre-blocked with epoxomicin; calls only at 20 µM; 360,000 compounds, 0.59% hits;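 active = inhibition at 20 µM, scaled to each plate's controls, above about 33%, limit read from the data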
IDE act – human IDE activators in live cells, primary screen, fluorescence polarization, HEK cells, FAbeta-B substrate; Insulin-degrading enzyme (Homo sapiens), P14735; FAbeta-B cleavage; 0% vehicle, 100% cell-free pure enzyme wells; activation, % at 5.96 µM; 340,000 compounds, 0.073% hits; AID 493087, 2011;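 active = activation above the mean of all tested compounds plus 3 SD, set per screening campaign, cut at about 17% in these data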
IDE cell inh – human IDE inhibitors in live cells, primary screen, fluorescence polarization, HEK cells, FAbetaB substrate; 320,000 compounds, 0.41% hits; inhibition, % at 5.59 µM; FAbetaB cleavage; Insulin-degrading enzyme (Homo sapiens), P14735; AID 434962, 2010;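 active = percent inhibition above the average of all tested compounds plus 3 SD, set per screening campaign, cut at about 16% in these data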;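 note: IDE supplied by intact live HEK cells; FP after avidin binding of uncleaved biotin substrate so inhibition keeps polarization high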
TPT1 inh – Candida albicans TPT1 enzyme inhibitors, primary screen, biochemical, fluorescence polarization | recombinant caTPT1, FP RNA substrate dephosphorylation | inhibition, % at 5 µM | 300,000 compounds, 0.81% hits | AID 1962, 2009;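 active = inhibition above the mean of all tested compounds plus 3 SD, set per screening campaign, cut at about 24% in these data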
CSN inh – inhibitors of CSN-mediated cullin deneddylation, primary screen, biochemical, fluorescence polarization, uHTS; AID 651999, 2013; Purified CSN, SCF-Nedd8-OG deneddylation; COP9 signalosome complex subunit 5 (Homo sapiens), Q92905; 360,000 compounds, 0.38% hits; inhibition, % at 12.5 µM;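 active = pattern-corrected inhibition above about 35%, with an unprinted fluorescence ratio check between 0.5 and 1.5, limit read from the data, passing the limit was not always enough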
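Test system: Human Csn5 produced in HEK293T cells | Compound: 12.5 µM single point | Times: 90 min, room temperature | Signal: Fluorescence polarization readout | Read-out basis: % inhibition of substrate cleavage by Csn5 | Controls: no-enzyme wells high, enzyme-with-substrate wells low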
HNF4A DNA FP – change in binding of human HNF4A to DNA, primary screen, biochemical, fluorescence polarization, FITC-DNA | Hepatocyte nuclear factor 4-alpha (Homo sapiens), P41235 | 1 h | activity change, % at 10 µM | 360,000 compounds, 0.3% hits | AID 1224865, 2016; in the data active = activity change above about 30%, passing the limit was not always enough
Target sequence (P41235 whole entry, looked up): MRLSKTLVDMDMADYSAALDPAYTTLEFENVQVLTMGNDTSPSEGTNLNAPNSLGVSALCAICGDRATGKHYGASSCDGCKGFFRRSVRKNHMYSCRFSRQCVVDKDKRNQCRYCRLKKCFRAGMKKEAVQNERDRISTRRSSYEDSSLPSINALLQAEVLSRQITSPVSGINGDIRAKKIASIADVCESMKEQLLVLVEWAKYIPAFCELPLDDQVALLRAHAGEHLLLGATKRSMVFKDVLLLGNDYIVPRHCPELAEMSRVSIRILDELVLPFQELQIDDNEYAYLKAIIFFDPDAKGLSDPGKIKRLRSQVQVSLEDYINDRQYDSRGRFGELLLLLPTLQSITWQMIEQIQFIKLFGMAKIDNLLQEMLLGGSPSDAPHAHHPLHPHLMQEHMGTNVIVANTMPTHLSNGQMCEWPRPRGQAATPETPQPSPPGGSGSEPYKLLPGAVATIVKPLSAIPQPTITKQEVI
IDE inh confirm – human IDE inhibitors in live cells, confirmation, fluorescence polarization, HEK cells, FAbetaB substrate | shares compounds with IDE cell inh | FAbetaB cleavage | inhibition, % at 5.59 µM | 1,200 compounds, 51% hits | AID 435028, 2010;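 active = mean inhibition across triplicate wells above the cutoff set by the earlier primary insulin-degrading enzyme screen, cut at about 16% in these data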
HEK293 tox – cytotoxicity in HEK cells, cytotoxicity control for IDE inhibitor project, cell-based, luminescence. 1,200 compounds, 28% hits. inhibition, % at 5.59 µM. HEK293 cytotoxicity, ATP luminescence. AID 449730, 2010. shares compounds with IDE cell inh; in the data active = inhibition above about 22%
Rpn11 inh conf – Rpn11 (PSMD14) deubiquitinase inhibitors, confirmation, biochemical, fluorescence polarization, single concentration; shares compounds with Rpn11 block; purified human 26S proteasome, Ub4-pepOG fluorescence polarization; proteasome pretreated with epoxomicin; inhibition, % at 20 µM; 1,900 compounds, 29% hits; AID 602318, 2012
MMP-2 counter-1 – MMP-2 enzyme inhibition, confirmation, counter-screen for RPN11 inhibitor project, biochemical, fluorescence, single concentration; shares compounds with Rpn11 block; recombinant MMP-2, FRET peptide cleavage fluorescence; inhibition, % at 20 µM; 1,900 compounds, 4% hits; AID 602330, 2012;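 note: human MMP-2 activated beforehand with APMA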
Thrombin inh – bovine thrombin protease inhibition, confirmation, counter-screen for Rpn11 inhibitor project, biochemical, fluorescence polarization, single concentration; shares compounds with Rpn11 block; bovine thrombin cleavage of Ub4-pepOG; inhibition, % at 20 µM; 1,900 compounds, 13% hits; AID 602333, 2012;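 active = mean inhibition at least 40% at 20 µM, or signal 3 deviations below plate average, so some actives read negative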
CSN deneddyl val – Csn5 deneddylation inhibitors, confirmation, biochemical, fluorescence polarization, single concentration, SCF-Nedd8OG substrate | shares compounds with CSN inh | Csn5 deneddylation of SCF-Nedd8OG, 90 min | inhibition, % at 16.6 µM | 540 compounds, 62% hits | AID 720654, 2013; in the data active = inhibition above about 50%
MMP-2 counter-2 – MMP-2 protease inhibition counter-screen, confirmation, counter-screen for CSN deneddylation inhibitor project, biochemical, fluorescence, single concentration. inhibition, % at 16.6 µM. shares compounds with CSN inh. recombinant MMP-2, FRET substrate fluorescence, 60 min. AID 720655, 2013. 540 compounds, 33% hits;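 active = corrected plate-normalized z-score of 5 or more, or -5 or less, or inhibition of 15% or more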
Thrombin counter – thrombin (bovine) inhibition, counter-screen for CSN hits | shares compounds with CSN inh | inhibition, % at 16.6 µM | 540 compounds, 49% hits | bovine thrombin cleavage of Ub4-pepOG, fluorescence polarization;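 active = inhibition at or above a set limit, with a fluorescence interference ratio between 0.5 and a set maximum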
HNF4a DNA conf – change in HNF4A binding to DNA, retest, confirmation, biochemical, fluorescence polarization, FITC-DNA; AID 1224897, 2016; 210 compounds, 99% hits; activity change, % at 12.5 µM; 1 h; shares compounds with HNF4A DNA FP; call rule not given here
A number is an active result; . = inactive; / = not tested or not shown; + = active, no number. Cut-off read from the data, not from the text of the source, unless noted: active = inhibition above about 40%; inactive = the rest.

SMILES	Rpn11 block	IDE act	IDE cell inh	TPT1 inh	CSN inh	HNF4A DNA FP	Rpn11 inh conf	MMP-2 counter-1	Thrombin inh	others
CCN(CC)CCOC(=O)c1ccc(N/C=C(/C#N)c2nc(-c3ccc(OC)c(OC)c3)cs2)cc1	+	.	.	.	126	.	70	.	57	CSN deneddyl val=.;MMP-2 counter-2=-42;Thrombin counter=.
COc1ccc(S(=O)(=O)N2N=C(c3ccc(NS(C)(=O)=O)cc3)CC2c2ccco2)cc1 (configuration not stated)	.	.	.	.	.	.	/	/	/
CCOc1ccc(S(=O)(=O)NCCC(=O)N2CCN(c3ncccn3)CC2)cc1	.	.	.	/	.	.	/	/	/
FC(F)(F)c1cc(-c2ccccc2)nc(-n2cc(Cl)cn2)n1	.	.	.	.	.	.	/	/	/
CC1CCN(c2ccc3c(c2)S(=O)(=O)c2cccc(C(=O)NC[C@@H]4CCCO4)c2C3=O)CC1	/	.	22	/	.	54	/	/	/	IDE inh confirm=21;HEK293 tox=26;HNF4a DNA conf=62
O=C1NC(=Nc2ccc3ccccc3c2)S/C1=C/c1ccco1	+	.	.	.	67	.	.	.	.	CSN deneddyl val=85;MMP-2 counter-2=.;Thrombin counter=18
CSc1ccc(/C=C2\C(=N)N3N=C(CC(=O)N4CCCCC4)SC3=NC2=O)cc1	+	.	.	.	.	.	.	.	.
O=C(N/N=C/c1ccncc1)c1cccc(S(=O)(=O)Nc2ccc(Cl)cc2)c1	+	.	.	.	72	.	139	46	.	MMP-2 counter-2=35;Thrombin counter=.
COc1ccc(/C=C/C(=O)N(C)C2(C)CCS(=O)(=O)C2)cc1 (configuration not stated)	.	.	.	.	.	.	/	/	/
COc1ccccc1-n1cnc2c(c1=O)c1nc3ccccc3nc1n2-c1ccc(C)cc1	+	.	.	.	47	.	.	.	.	CSN deneddyl val=99;MMP-2 counter-2=.;Thrombin counter=.
CSc1ccc(C2C(C#N)=C(N)Oc3c2ccc(=O)c2c(C)oc(C)c32)cc1 (configuration not stated)	/	.	30	40	49	.	/	/	/	IDE inh confirm=109;HEK293 tox=25;CSN deneddyl val=95;MMP-2 counter-2=.;Thrombin counter=.
CCOCCn1c(=O)c2c(nc3n2CC(C)CN3CCc2ccccc2)n(C)c1=O (configuration not stated)	.	.	.	.	.	.	/	/	/
COC(=O)c1ccc(NC(=O)c2ccc(NC(=O)c3ccco3)cc2)cc1	+	.	.	.	67	102	85	.	.	CSN deneddyl val=104;MMP-2 counter-2=.;Thrombin counter=.
COC(=O)c1ccc2c(c1)C(C)(C)C(/C=C/c1ccc(O)cc1)=[N+]2C	/	.	16	.	48	41	/	/	/	IDE inh confirm=21;HEK293 tox=122;CSN deneddyl val=62;MMP-2 counter-2=.;Thrombin counter=35
CS(=O)(=O)C1=NSC2=NC(=O)/C(=C\c3cccn3-c3ccc(Cl)cc3)C(=N)N21	+	.	.	.	100	.	77	.	120	CSN deneddyl val=.;MMP-2 counter-2=26;Thrombin counter=50
COc1cc(/C=C2/SC(=S)N(C)C2=O)ccc1OC(=O)c1ccco1	.	.	24	.	.	49	/	/	/	IDE inh confirm=63;HEK293 tox=.;HNF4a DNA conf=37
CCOC(=O)c1c(NC(=O)CN2CCCc3ccccc32)sc(C)c1C	.	.	.	.	.	.	/	/	/
COc1ccc(NC(=O)N2CCCC2C(=O)NCc2ccc(C)cc2)cc1 (configuration not stated)	.	.	.	.	.	.	/	/	/
CS(=O)(=O)C1=NSC2=NC(=O)/C(=C\c3ccc(OC(=O)c4ccco4)cc3)C(=N)N21	/	/	.	.	/	/	/	/	/
Oc1ccccc1N=Cc1sc2ccccc2c1Cl	.	.	.	.	.	.	/	/	/
S=c1[nH]nc(-c2cc(-c3ccccc3)n[nH]2)n1/N=C/c1ccc(Cl)cc1	.	.	.	.	.	.	/	/	/
CC1CCN(c2ccc3c(c2)S(=O)(=O)c2cccc(C(=O)NC4CC4)c2C3=O)CC1	.	.	18	/	.	43	/	/	/	IDE inh confirm=19;HEK293 tox=.;HNF4a DNA conf=36
COc1cc([N+](=O)[O-])cc(/C=C2/SC(=S)N(Cc3ccccc3)C2=O)c1O	+	.	.	.	40	42	64	55	.	MMP-2 counter-2=.;Thrombin counter=44
O=Cc1cn(CC(O)Cn2cc(C=O)c3ccccc32)c2ccccc12	.	.	.	.	.	.	/	/	/
O=C(COc1ccc([N+](=O)[O-])cc1)Nc1cccc2nsnc12	+	.	.	.	.	.	.	.	.
Cn1cnc2cc(NC(=O)COc3ccccc3)ccc21	.	.	.	.	.	.	/	/	/
S=c1[nH]cnc2scc(-c3ccccc3)c12	.	.	.	.	.	.	/	/	/
O=C(Nc1ccc2[nH]c(=O)[nH]c2c1)c1c(F)c(F)c(F)c(F)c1F	.	.	.	.	.	.	/	/	/
O=C(COc1coc(CN2CCN(Cc3ccccc3)CC2)cc1=O)Nc1ccccc1	.	.	.	.	.	.	/	/	/
Cc1cccc(C(=O)N2CCN(c3ccc(C(F)(F)F)cn3)CC2)c1C	.	.	.	.	.	.	/	/	/
